The RNAGym collection of RNA variant scans (doi:10.1126/science.aae0568)
This sample holds only a part of the variants without activity.

B1: tRNA (parent)
chain: GUUCCGUUGGCGUAAUGGUAACGCGUCUCCCUCCUAAGGAGAAGACUGCGGGUUCGAGUCCCGUACGGAACG

Variants of: B1
Experiment: yeast fitness relative to wild type (ratio to wild type); higher = fitter; tRNA-Arg(CCU), competitive growth, 37 C, YPD
Outline: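 Variants of the tRNA-Arg(CCU) gene, chemically synthesised with a 3% per-site mutation rate at 69 sites, were placed at the native genomic locus in Saccharomyces cerevisiae. The pooled strains were competed in YPD at 37°C for 24 hours in six parallel replicates. Gene amplicons from the start population and from each end population were read by 100-nucleotide paired-end sequencing. Darwinian fitness relative to wild type came from changes in genotype frequencies; genotypes needed ≥ 100 starting reads, and estimates < 0.5 were set to 0.5.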

Variant	yeast fitness
GUUCCGUUGGCGUAAUGGUAACGCGUCUGCCUCCUAAGGAGAAGACUGCGGGUUCGUGUACCGUACGGAACG [C29G A57U C60A]	≤ 0.5
GUUCCGUUGGCGUAAUGGUAACGCGUCUGCCUCCUAAGGAGAAGCCUGCGGAUUCGAGUCCCGUACGGAACG [C29G A45C G52A]	≤ 0.5
GUUCCGUUGGCGUAAUGGUAACGCGUCUGCUUCCUAAGGAGAAGACUGCGGGUUCGAGUCCCGUACGGAACG [C29G C31U]	0.68
GUUCCGUUGGCGUAAUGGUAACGCGUCUGCAUCCUAAGGAGAAGACUGCGGGUUCGAGUCCCGUACGGAACG [C29G C31A]	0.511
GUUCCGUUGGCGUAAUGGUAACGCGUCUGCGUCCUAAGGAGAAGACUGCGGGUUCGAGUCCCGUACGGAACG [C29G C31G]	0.695
GUUCCGUUGGCGUAAUGGUAACGCGUCUGGCUCCUAAGGAGAAGACUGCGGGUUCGUGUCCCGUACGGAGCG [C29G C30G A57U A70G]	0.503
GUUCCGUUGGCGUAAUGGUAACGCGUCUGCCUCCUAAGGAGAAGACUGCGGGUUCGAGUCCCGUACGGAUCG [C29G A70U]	0.682
GUUCCGUUGGCGUAAUGGUAACGCGUCUGCCUCCUAAGGAGAAGACUGCGGGUUCGAGUCCCGUACGGAGCG [C29G A70G]	0.548
GUUCCGUUGGCGUAAUGGUAACGCGUCUGCCUCCUAAGGAGAAGACUGCGGGUUCGAGUCCCGUACGGACCG [C29G A70C]	0.76
GUUCCGUUGGCGUAAUGGUAACGCGUCUGCCUGCUAAGGAGAAGACUGCGGCUUCGAGUCCCGUACGGAACG [C29G C33G G52C]	0.579
GUUCCGUUGGCGUAAUGGUAACGCGUCUGCCUCCUAAGGAGAAGCCUGCGGGUUCGAGUCCCGUACGGAGCG [C29G A45C A70G]	0.573
GUUCCGUUGGCGUAAUGGUAACGCGUCUGCCUCCUAAGGAGAGGACAGCGGGUUCGAGUCCCGUACGGAACG [C29G A43G U47A]	≤ 0.5
GUUCCGUUGGCGUAAUGGUAACGCGUCUGCCUCCUAAGGAGAUGACUGCGGGUUCGAGUCCCGUAUGGAACG [C29G A43U C66U]	≤ 0.5
GUUCCGUUGGCGUAAUGGUAACGCGUCUGCCUUCUAAGGAGAAGACAGCGGGUUCGAAUCCCGUACGGAACG [C29G C33U U47A G58A]	≤ 0.5
GUUCCGUUGGCGUAAUGGUAACGCGUCUGCCUCCUAAGGAGAUGAUUGCGGGUUCGAGUCCCGUACGGAACG [C29G A43U C46U]	≤ 0.5
GUUCCGUUGGCGUAAUGGUAACGCGUCUGCCUGCUAAGGAGAAGACUGCGGGUUCGACUCCGGUACGGAACG [C29G C33G G58C C62G]	≤ 0.5
GUUCCGUUGGCGUAAUGGUAACGCGUCUGGCCCCUUAGGAGAAGACUGCGGGUUCGAGUCCCGUACGGAACG [C29G C30G U32C A36U]	0.524
GUUCCGUUGGCGUAAUGGUAACGCGUCUGCCUCCUAAGGAGAAGAGUGCGGGUUCGAGUCCCGUACGGAACG [C29G C46G]	0.687
GUUCCGUUGGCGUAAUGGUAACGCGUCUGCCUGCUAAGGAGAAGACUGUGGGUUCGAGUCCCGUACGGAACG [C29G C33G C49U]	0.536

Variant	yeast fitness
GUUCCGUUGGCGUAAUGGUAACGCGUCUGCCUCCUAAGGAGACGACUGCGGGUUCGAGUCCCGUACGGAACG [C29G A43C]	0.661
GUUCCGUUGGCGUAAUGGUAACGCGUCUGCCUCCUAAGGAGAGGACUGCGGGUUCGAGUCCCGUACGGAACG [C29G A43G]	0.785
GUUCCGUUGGCGUAAUGGUAACGCGUCUGCCUCCUAAGGAGAAGACUGCGGGUUCGAGUCCCGUGAGGAACG [C29G A65G C66A]	≤ 0.5
GUUCCGUUGGCGUAAUGGUAACGCGUCUGCAUGCUAAGGAAAGGACUGCGGGUUCGAGUCUCGUACGGAACG [C29G C31A C33G G41A A43G C61U]	≤ 0.5
GUUCCGUUGGCGUAAUGGUAACGCGUCUGCCUCCUAAGGAGUAGACGGCGGGUUCGCGUCACGUACGGAACG [C29G A42U U47G A57C C61A]	≤ 0.5
GUUCCGUUGGCGUAAUGGUAACGCGUCUGCCUCAUAAGGAGAAGACUGCGGGUUCGAGUACCGUACGGAACG [C29G C34A C60A]	≤ 0.5
GUUCCGUUGGCGUAAUGGUAACGCGUCUGCUUCCUAAGGAGACCACUGCGGGUUCGAGUCCCGUUCGGAACG [C29G C31U A43C G44C A65U]	0.517
GUUCCGUUGGCGUAAUGGUAACGCGUCUGCCUCUUAACGAGAAGACUGCGGGUUAGAGUCCCGUACGGAACG [C29G C34U G38C C55A]	≤ 0.5
GUUCCGUUGGCGUAAUGGUAACGCGUCUGCCUUCUAAGGAGAAGUCUGCGGGUUCAAGCCCCGUCCGGAGCG [C29G C33U A45U G56A U59C A65C A70G]	≤ 0.5
GUUCCGUUGGCGUAAUGGUAACGCGUCUGCCUCCUAAGGAGAAGAAUGCGGGUUCGAGCCCCGUACGGAACG [C29G C46A U59C]	0.546
GUUCCGUUGGCGUAAUGGUAACGCGUCUGCCUCCUAAGGAGAUGAGUGCGGGUUCGAGUCCAGUACGGAACG [C29G A43U C46G C62A]	≤ 0.5
GUUCCGUUGGCGUAAUGGUAACGCGUCUGCCUCAUAGGGAGAAGACUGCGGGUUCGAGUACCGUACGGAACG [C29G C34A A37G C60A]	≤ 0.5
GUUCCGUUGGCGUAAUGGUAACGCGUCUGCCUCAUAAGGAGAAGACUGCGGGUUCGAGUACCGUACGGCACG [C29G C34A C60A A69C]	≤ 0.5
GUUCCGUUGGCGUAAUGGUAACGCGUCUGCCUCCUAAGGAGACGACUGCGGGUUCGAGUCCCGUACCGAACG [C29G A43C G67C]	0.654
GUUCCGUUGGCGUAAUGGUAACGCGUCUGCCUCCUAAGGAGAAGACUGCGGGUUCGAGUCCCGUUCGGAACG [C29G A65U]	0.579
GUUCCGUUGGCGUAAUGGUAACGCGUCUGCCUCCUAAGGAGAAGACUGCGGGUUCGUGUCCCGUACGGAACG [C29G A57U]	0.72
GUUCCGUUGGCGUAAUGGUAACGCGUCUGCCUUCUAAGGAGAAGACCGCGGGUUCGAGUCCCGUACGGAACG [C29G C33U U47C]	≤ 0.5
GUUCCGUUGGCGUAAUGGUAACGCGUCUGCCUCAUAAGCAGAAGACUGCGGGUUCGAGUCCCGUACGGAACG [C29G C34A G39C]	≤ 0.5
